Assay results published in ChEMBL document CHEMBL1152718, “Novel potent inhibitors of hepatitis C virus (HCV) NS3 protease with cyclic sulfonyl P3 cappings” (Bioorg Med Chem Lett, 2009).
Each block holds one compound with its values, some of them ahead of it. The source made the active and inactive calls. The rule behind the calls is not given here.

Tests used:
[1] = (§1) AUC in rat at 3 mg/kg, po; assay type: ADME, organism-based, Plasma; design: dose 3 mg/kg, route oral; details: plasma
[2] = Inhibition of HCV isolate BK NS4A-tethered single chain NS3 serine protease; design: species or system Hepatitis C virus (isolate BK)
Procedure, shortened: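 Continuous (kinetic) assay using the NS4A-tethered single-chain NS3 serine protease. The result is reported as K_i*, an equilibrium constant covering the reversible covalent ketone–serine adduct plus other inhibitor–enzyme contacts.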

[3] = Selectivity for HCV isolate BK NS4A-tethered single chain NS3 serine protease over human neutrophil elastase
[4] = tested on: Hepatitis C virus; test: Antiviral activity against HCV in human Huh7 cells by replicon-based ELISA; assay type: functional, Hepacivirus hominis; details: Huh-7
Procedure, shortened: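 Replicon assay run only on compounds with good enzyme potency. The value is EC90, the concentration that inhibits 90% of replicon replication.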

[5] = tested on: Rattus norvegicus; test: as §1; assay type: ADME, organism-based, Plasma; design: dose 3 mg/kg, route oral; details: in vivo
[6] = Bioavailability in dog; assay type: ADME, organism-based, Canis lupus familiaris; details: in vivo
[7] = Bioavailability in monkey; assay type: ADME, organism-based, Macaca mulatta; details: rhesus monkey, in vivo

SMILES: C=CCNC(=O)C(=O)C(CCC)NC(=O)[C@@H]1[C@@H]2[C@H](CN1C(=O)[C@@H](NC(=O)N[C@H](CN1CCCCS1(=O)=O)C1CCCCC1)C(C)(C)C)C2(C)C (some centres not stated)
AUC [1]: 0.18 µM·h
Ki [2]: 30 nM
Selectivity ratio [3]: 50
EC90 [4]: 250 nM

SMILES: C=CCNC(=O)C(=O)C(CCC)NC(=O)[C@@H]1[C@@H]2[C@H](CN1C(=O)[C@@H](NC(=O)N[C@H](CN1C(=O)c3ccccc3S1(=O)=O)C(C)(C)C)C(C)(C)C)C2(C)C (some centres not stated)
Ki [2]: 15 nM
Selectivity ratio [3]: 310
EC90 [4]: 230 nM

SMILES: C=CCNC(=O)C(=O)C(CCC)NC(=O)[C@@H]1[C@@H]2[C@H](CN1C(=O)[C@@H](NC(=O)N[C@H](CN1CCCN(C)S1(=O)=O)C(C)(C)C)C(C)(C)C)C2(C)C (some centres not stated)
AUC [1]: 0.2 µM·h
Ki [2]: 14 nM
Selectivity ratio [3]: 490
EC90 [4]: 150 nM

SMILES: C=CCNC(=O)C(=O)C(CCC)NC(=O)[C@@H]1[C@@H]2[C@H](CN1C(=O)[C@@H](NC(=O)NC1(CN3Cc4sccc4S3(=O)=O)CCCCC1)C(C)(C)C)C2(C)C (some centres not stated)
Ki [2]: 41 nM
Selectivity ratio [3]: 130
EC90 [4]: 400 nM

SMILES: C=CCNC(=O)C(=O)C(CCC)NC(=O)[C@@H]1[C@@H]2[C@H](CN1C(=O)[C@@H](NC(=O)N[C@H](CN1CCCNS1(=O)=O)C(C)(C)C)C(C)(C)C)C2(C)C (some centres not stated)
Ki [2]: 59 nM
Selectivity ratio [3]: 80
EC90 [4]: 350 nM

SMILES: C=CCNC(=O)C(=O)C(CCC)NC(=O)[C@@H]1[C@@H]2[C@H](CN1C(=O)[C@@H](NC(=O)N[C@H](CN1Cc3ccccc3S1(=O)=O)C(C)(C)C)C1CCCCC1)C2(C)C (some centres not stated)
Ki [2]: 7 nM
Selectivity ratio [3]: 19
EC90 [4]: 150 nM

SMILES: C=CCNC(=O)C(=O)C(CCC)NC(=O)[C@@H]1[C@@H]2[C@H](CN1C(=O)[C@@H](NC(=O)N[C@H](CN1Cc3sccc3S1(=O)=O)C(C)(C)C)C(C)(C)C)C2(C)C (some centres not stated)
AUC [1]: 0.43 µM·h
Ki [2]: 10 nM
Selectivity ratio [3]: 150
EC90 [4]: 150 nM

SMILES: C=CCNC(=O)C(=O)C(CC1CC1)NC(=O)[C@@H]1[C@@H]2[C@H](CN1C(=O)[C@@H](NC(=O)N[C@H](CN1Cc3ccccc3S1(=O)=O)C(C)(C)C)C(C)(C)C)C2(C)C (some centres not stated)
AUC [1]: 0.705 µM·h
Ki [2]: 7 nM
Selectivity ratio [3]: 1600
EC90 [4]: 150 nM

SMILES: C=CCNC(=O)C(=O)C(CCC)NC(=O)[C@@H]1[C@@H]2[C@H](CN1C(=O)[C@@H](NC(=O)N[C@H](CN1CCCS1(=O)=O)C(C)(C)C)C(C)(C)C)C2(C)C (some centres not stated)
AUC [1]: 0.09 µM·h
Ki [2]: 11 nM
Selectivity ratio [3]: 230
EC90 [4]: 200 nM

SMILES: CC(C)(C)NC(=O)N[C@H](C(=O)N1C[C@H]2[C@@H]([C@H]1C(=O)NC(CC1CCC1)C(=O)C(N)=O)C2(C)C)C(C)(C)C (some centres not stated) [BOCEPREVIR]
Ki [2]: 14 nM
bioavailability [6]: 34%
bioavailability [7]: 4%
EC90 [4]: 350 nM

SMILES: C=CCNC(=O)C(=O)C(CCC)NC(=O)[C@@H]1[C@@H]2[C@H](CN1C(=O)[C@@H](NC(=O)N[C@H](CN1Cc3sccc3S1(=O)=O)C(C)(C)C)C1CCCCC1)C2(C)C (some centres not stated)
Ki [2]: 14 nM
Selectivity ratio [3]: 10
EC90 [4]: 100 nM

SMILES: C=CCNC(=O)C(=O)C(CC1CCC1)NC(=O)[C@@H]1[C@@H]2[C@H](CN1C(=O)[C@@H](NC(=O)N[C@H](CN1Cc3ccccc3S1(=O)=O)C(C)(C)C)C(C)(C)C)C2(C)C (some centres not stated)
Activity [5]: Not Active
Ki [2]: 30 nM
Selectivity ratio [3]: 1500
Activity ([4]; Hepacivirus hominis): inactive

SMILES: C=CCNC(=O)C(=O)C(CCC)NC(=O)[C@@H]1[C@@H]2[C@H](CN1C(=O)[C@@H](NC(=O)N[C@H](CN1Cc3ccccc3S1(=O)=O)C1CCCCC1)C(C)(C)C)C2(C)C (some centres not stated)
Ki [2]: 18 nM
Selectivity ratio [3]: 55
EC90 ([4]; Hepacivirus hominis): inactive

Compounds with a lower Ki [2], results first:

AUC [1]: 0.67 µM·h
Ki [2]: 6 nM
Selectivity ratio [3]: 650
EC90 [4]: 200 nM
SMILES: C=CCNC(=O)C(=O)C(CCC)NC(=O)[C@@H]1[C@@H]2[C@H](CN1C(=O)[C@@H](NC(=O)N[C@H](CN1CCCCS1(=O)=O)C(C)(C)C)C(C)(C)C)C2(C)C (some centres not stated)

Ki [2]: 5 nM
Selectivity ratio [3]: 50
EC90 [4]: 150 nM
SMILES: C=CCNC(=O)C(=O)C(CCC)NC(=O)[C@@H]1[C@@H]2[C@H](CN1C(=O)[C@@H](NC(=O)N[C@H](CN1Cc3ccccc3S1(=O)=O)C(C)(C)C)C1(C)CCCCC1)C2(C)C (some centres not stated)

AUC [1]: 1.43 µM·h
Ki [2]: 5 nM
Selectivity ratio [3]: 6100
EC90 [4]: 80 nM
SMILES: C=CCNC(=O)C(=O)C(CCCC)NC(=O)[C@@H]1[C@@H]2[C@H](CN1C(=O)[C@@H](NC(=O)N[C@H](CN1Cc3ccccc3S1(=O)=O)C(C)(C)C)C(C)(C)C)C2(C)C (some centres not stated)

Ki [2]: 3 nM
Selectivity ratio [3]: 68
EC90 [4]: 100 nM
SMILES: C=CCNC(=O)C(=O)C(CCC)NC(=O)[C@@H]1[C@@H]2[C@H](CN1C(=O)[C@@H](NC(=O)N[C@H](CN1Cc3sccc3S1(=O)=O)C(C)(C)C)C1(C)CCCCC1)C2(C)C (some centres not stated)

AUC [1]: 0.373 µM·h
Ki [2]: 3 nM
Selectivity ratio [3]: 650
SMILES: C=CCNC(=O)C(=O)C(CCC)NC(=O)[C@@H]1[C@@H]2[C@H](CN1C(=O)[C@@H](NC(=O)N[C@H](CN1Cc3ccccc3S1(=O)=O)C(C)(C)C)C(C)(C)C)C2(C)C (some centres not stated)

Activity [5]: Not Active
Ki [2]: 0.9 nM
Selectivity ratio [3]: 380
EC90 [4]: 250 nM
SMILES: C#CCCC(NC(=O)[C@@H]1[C@@H]2[C@H](CN1C(=O)[C@@H](NC(=O)N[C@H](CN1Cc3ccccc3S1(=O)=O)C(C)(C)C)C(C)(C)C)C2(C)C)C(=O)C(=O)NCC=C (some centres not stated)
